# Results published in ChEMBL document CHEMBL1268815, “Modulating the development of E. coli biofilms with 2-aminoimidazoles” (Bioorg Med Chem Lett, 2010).
# Key:
# Escherichia coli K-12 [1] = assay: Effect on Escherichia coli K-12 ER2738 biofilm formation at 400 uM after 24 hrs by crystal violet reporter assay relative to control; format: functional; settings: ER2738, 24 h
# Procedure, shortened: (§1)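 Initial single-concentration screen for effect on biofilm development. Bacteria were incubated statically with or without compound for 24 h. Medium and planktonic cells were removed and wells were water-washed. Attached biofilm was stained with crystal violet, washed, and the stain was solubilized in ethanol and read at A540. Results were expressed relative to untreated control as means of three experiments.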
# Escherichia coli K-12 [2] = assay: Effect on Escherichia coli K-12 ER2738 biofilm formation by crystal violet reporter assay relative to control; format: functional, organism-based
# Procedure, shortened: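 E. coli biofilm development was measured under static conditions by crystal violet reporter assay. Cultures were grown with or without compound for 24 h, then planktonic cells and medium were removed and wells were water-washed. Biofilm was stained with crystal violet, and the retained dye was ethanol-solubilized and quantified at A540 against untreated control.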
# Escherichia coli K-12 [3] = assay: Dispersion of preformed Escherichia coli K-12 ER2738 biofilm by crystal violet reporter assay relative to control
# [4] = Toxicity in sheep RBC assessed as induction of hemolysis; format: cell-based, Ovis aries; settings: erythrocyte
# Acinetobacter baumannii = assay: Effect on Acinetobacter baumannii biofilm formation at 400 uM after 24 hrs by crystal violet reporter assay relative to control; format: functional; settings: read-out: INH; procedure, shortened: as §1
SMILES,inhibition at 400 µM (Escherichia coli K-12 [1]) [%],inhibition at 400 µM (Acinetobacter baumannii) [%],further results
CCCCCCCCCCNC(=O)Cn1cc(CCCCCc2c[nH]c(N)n2)nn1,58.9,–,–
Nc1nc(CCCCCc2cn(CC(=O)Nc3ccccc3)nn2)c[nH]1,-143,–,–
Nc1nc(CCCCCc2cn(CC(=O)NCCc3ccccc3)nn2)c[nH]1,-174,–,–
CCCCCCCCNC(=O)Cn1cc(CCCCCc2c[nH]c(N)n2)nn1.Cl,–,–,IC50 (Escherichia coli K-12 [2]): 13 µM; EC50 (Escherichia coli K-12 [3]): Not Active; Activity [4]: 675 µM
CCCCCCNC(=O)Cn1cc(CCCc2c[nH]c(N)n2)nn1,-30.3,31.4,–
CCCCCCCCCCNC(=O)Cn1cc(CCCc2c[nH]c(N)n2)nn1.Cl,90.8,28.3,"IC50 (Escherichia coli K-12 [2]): 36.9 µM; EC50 (Escherichia coli K-12 [3]; Escherichia coli, ER2738, read-out: EC50): 120 µM; Activity [4]: 487 µM"
CCCCCCCCCCCCCCNC(=O)Cn1cc(CCCc2c[nH]c(N)n2)nn1,57.8,36.4,–
CC(C)NC(=O)Cn1cc(CCCc2c[nH]c(N)n2)nn1,-127,13.6,–
CC(C)(C)NC(=O)Cn1cc(CCCc2c[nH]c(N)n2)nn1,17.6,21.2,–
Nc1nc(CCCc2cn(CC(=O)NC3CCCC3)nn2)c[nH]1,-47.8,15.9,–
Nc1nc(CCCc2cn(CC(=O)NC3CCCCC3)nn2)c[nH]1,-169,–,–
Nc1nc(CCCc2cn(CC(=O)N3CCCC3)nn2)c[nH]1,2.6,6.2,–
Nc1nc(CCCc2cn(CC(=O)N3CCOCC3)nn2)c[nH]1,-183,30.3,–
Nc1nc(CCCc2cn(CC(=O)Nc3ccccc3)nn2)c[nH]1,-142,23,–
Cl.Nc1nc(CCCc2cn(CC(=O)NCc3ccccc3)nn2)c[nH]1,–,19.5,Activity [4]: > 800 µM
Nc1nc(CCCc2cn(CC(=O)NCCc3ccccc3)nn2)c[nH]1,-41.8,20.8,–
Nc1nc(CCCc2cn(CC(=O)NCCCc3ccccc3)nn2)c[nH]1,-176,23.2,–
COc1ccc(NC(=O)Cn2cc(CCCc3c[nH]c(N)n3)nn2)cc1,-169,–,–
COc1ccc(CNC(=O)Cn2cc(CCCc3c[nH]c(N)n3)nn2)cc1,-19.9,17.5,–
COc1ccc(CCNC(=O)Cn2cc(CCCc3c[nH]c(N)n3)nn2)cc1.Cl,–,8.5,Activity [4]: > 800 µM
